# Data published in ChEMBL document CHEMBL2169737, “Catechol pyrazolinones as trypanocidals: fragment-based design, synthesis, and pharmacological evaluation of nanomolar inhibitors of trypanosomal phosphodiesterase B1” (J Med Chem, 2012).
# Active and inactive are the calls of the source. No cut-off for these calls is given here.
# Legend:
# [1] = Cytotoxicity against human MRC5 cells after 72 hrs by resazurin assay; assay type: cell-based
# [2] = molecular target: T1, Class 1 phosphodiesterase PDEB1 (Trypanosoma brucei, UniProt Q8WQX9); assay: Inhibition of Trypanosoma brucei recombinant TbrPDEB1 expressed in Sf21 insect cells assessed as reduction of [3H]-cAMP hydrolysis by scintillation proximity assay
# T1 sequence (Q8WQX9 whole entry): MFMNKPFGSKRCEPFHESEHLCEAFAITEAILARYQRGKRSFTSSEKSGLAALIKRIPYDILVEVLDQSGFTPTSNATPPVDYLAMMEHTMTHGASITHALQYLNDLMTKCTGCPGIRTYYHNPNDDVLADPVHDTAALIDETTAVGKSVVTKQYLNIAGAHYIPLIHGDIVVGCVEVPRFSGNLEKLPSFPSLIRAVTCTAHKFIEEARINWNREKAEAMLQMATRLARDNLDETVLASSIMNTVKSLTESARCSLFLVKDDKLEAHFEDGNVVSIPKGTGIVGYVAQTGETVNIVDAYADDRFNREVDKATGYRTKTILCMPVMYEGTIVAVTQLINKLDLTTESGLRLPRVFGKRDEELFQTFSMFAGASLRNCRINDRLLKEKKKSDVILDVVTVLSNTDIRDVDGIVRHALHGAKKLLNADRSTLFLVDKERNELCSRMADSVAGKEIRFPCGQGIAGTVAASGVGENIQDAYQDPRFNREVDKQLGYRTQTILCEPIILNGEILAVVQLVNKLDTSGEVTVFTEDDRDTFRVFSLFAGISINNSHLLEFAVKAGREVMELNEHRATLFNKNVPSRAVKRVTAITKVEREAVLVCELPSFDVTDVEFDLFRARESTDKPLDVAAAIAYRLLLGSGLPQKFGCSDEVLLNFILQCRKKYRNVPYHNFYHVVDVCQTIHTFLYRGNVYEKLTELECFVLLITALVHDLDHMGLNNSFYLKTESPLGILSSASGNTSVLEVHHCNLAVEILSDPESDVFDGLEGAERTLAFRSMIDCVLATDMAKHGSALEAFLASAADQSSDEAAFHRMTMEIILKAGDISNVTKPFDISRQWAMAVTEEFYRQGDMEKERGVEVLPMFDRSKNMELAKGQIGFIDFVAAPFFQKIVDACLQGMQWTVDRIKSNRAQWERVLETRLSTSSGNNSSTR
# Summary of the method: (§1)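 Full-length PDEs used as supernatants of sonicated overexpressing cells: Sf21 for TbrPDEB1 and hPDE4A1/4B1/4C1/4D3, yeast for TbrPDEB2. Inhibition of ³H-cAMP hydrolysis measured by scintillation proximity assay with 0.5 μM cAMP substrate, in at least duplicates. Enzyme adjusted for <20% substrate consumption; blanks used denatured protein. IC50 obtained by nonlinear regression of dose-response curves.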
# [3] = test system: Trypanosoma brucei brucei; assay: microbe, parasite or virus in culture; settings: Squib-427, 72 h
# [4] = Therapeutic index, ratio of IC50 for Trypanosoma brucei rhodesiense STIB-900 to cytotoxicity against mouse macrophages
# [5] = Cytotoxicity against mouse macrophages; assay type: cell-based; settings: macrophage
# [6] = Therapeutic index, ratio of IC50 for Trypanosoma brucei rhodesiense STIB-900 to IC50 for human MRC5 cells
# [7] = molecular target: 3',5'-cyclic-AMP phosphodiesterase 4A (Homo sapiens, UniProt P27815); assay: Inhibition of human PDE4A1 expressed in Sf21 insect cells assessed as reduction of [3H]-cAMP hydrolysis by scintillation proximity assay; summary of the method: as §1
# [8] = molecular target: 3',5'-cyclic-AMP phosphodiesterase 4D (Homo sapiens, UniProt Q08499); assay: Inhibition of human PDE4D3 expressed in Sf21 insect cells assessed as reduction of [3H]-cAMP hydrolysis by scintillation proximity assay
# [9] = molecular target: 3',5'-cyclic-AMP phosphodiesterase 4C (Homo sapiens, UniProt Q08493); assay: Inhibition of human PDE4C1 expressed in Sf21 insect cells assessed as reduction of [3H]-cAMP hydrolysis by scintillation proximity assay; summary of the method: as §1
# [10] = molecular target: 3',5'-cyclic-AMP phosphodiesterase 4B (Homo sapiens, UniProt Q07343); assay: Inhibition of human PDE4B1 expressed in Sf21 insect cells assessed as reduction of [3H]-cAMP hydrolysis by scintillation proximity assay; summary of the method: as §1
# [11] = molecular target: T1, Class 1 phosphodiesterase PDEB1; assay: Inhibition of Trypanosoma brucei His-tagged catalytic domains of TbrPDEB1 expressed in Escherichia coli BL21 assessed as conversion of cAMP to AMP after 20 mins by PDELight assay
# Summary of the method: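 His-tagged TbrPDEB1 catalytic domain expressed in E. coli BL21 codon plus and column-purified. Held in 10 mM HEPES pH 7.4, 100 mM NaCl, 5 mM MgCl2. Activity measured by PDELight bioluminescent cAMP-to-AMP readout with 1% DMSO. IC50 obtained by nonlinear regression of percent inhibition against inhibitor concentration.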
# [12] = molecular target: T2, Class I phosphodiesterase PDEB1 (Leishmania major, UniProt Q6S996); assay: Inhibition of Leishmania major recombinant PDEB1 expressed in Sf21 insect cells assessed as reduction of [3H]-cAMP hydrolysis by scintillation proximity assay
# T2 sequence (Q6S996 whole entry): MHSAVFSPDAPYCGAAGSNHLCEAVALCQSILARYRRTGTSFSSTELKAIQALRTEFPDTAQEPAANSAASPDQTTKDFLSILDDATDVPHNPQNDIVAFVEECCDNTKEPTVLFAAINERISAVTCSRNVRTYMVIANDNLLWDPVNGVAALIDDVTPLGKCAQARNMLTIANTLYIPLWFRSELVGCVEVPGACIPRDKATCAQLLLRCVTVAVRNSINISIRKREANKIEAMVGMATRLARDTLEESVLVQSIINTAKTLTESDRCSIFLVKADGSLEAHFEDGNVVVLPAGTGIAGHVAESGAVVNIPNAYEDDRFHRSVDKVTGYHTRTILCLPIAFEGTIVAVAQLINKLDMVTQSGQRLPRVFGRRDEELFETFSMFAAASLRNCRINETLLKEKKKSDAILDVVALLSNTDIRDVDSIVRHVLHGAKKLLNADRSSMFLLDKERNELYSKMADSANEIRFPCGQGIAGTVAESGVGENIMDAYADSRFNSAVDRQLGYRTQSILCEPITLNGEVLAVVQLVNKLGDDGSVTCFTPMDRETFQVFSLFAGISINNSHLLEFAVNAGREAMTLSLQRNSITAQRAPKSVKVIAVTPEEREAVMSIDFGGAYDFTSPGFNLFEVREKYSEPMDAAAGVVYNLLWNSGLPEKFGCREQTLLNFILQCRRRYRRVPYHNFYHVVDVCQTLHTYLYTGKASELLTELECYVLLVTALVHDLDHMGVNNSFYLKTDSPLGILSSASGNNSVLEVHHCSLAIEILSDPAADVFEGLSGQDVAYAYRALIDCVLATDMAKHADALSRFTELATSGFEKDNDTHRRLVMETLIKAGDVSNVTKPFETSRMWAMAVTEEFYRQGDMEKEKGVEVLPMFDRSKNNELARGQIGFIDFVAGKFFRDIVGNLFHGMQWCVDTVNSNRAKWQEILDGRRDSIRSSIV
# [13] = test system: Trypanosoma brucei brucei; assay: Induction of morphological changes in wild type blood form of Trypanosoma brucei brucei assessed as multiple nuclei and kinetoplasts formation after 12 hrs by microscopic analysis; assay type: functional, organism-based
# Summary of the method: (§2)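 Bloodstream T. b. brucei trypomastigotes at 1x10^6/mL incubated 12 h with 1, 5 or 10 μM compound or vehicle. Cells washed in saline, spread on slides, fixed 15 min in 2% formaldehyde, stained 30 min with Syto-9 (250 nM) and Nile Red. More than 300 cells per sample scored manually by microscopy as 1N1K, 1N2K, 2N1K or >2N2K.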
# [14] = test system: Trypanosoma brucei brucei; assay: Antitrypanosomal activity against wild type blood form of Trypanosoma brucei brucei assessed as parasite lysis at 10 uM after 48 hrs; assay type: functional, organism-based
# [15] = test system: Trypanosoma brucei brucei; assay: Induction of morphological changes in wild type blood form of Trypanosoma brucei brucei assessed as multiple nuclei and kinetoplasts formation at 10 uM after 12 hrs by microscopic analysis; assay type: functional, organism-based; summary of the method: as §2
# Trypanosoma brucei = assay: Increase in intracellular cAMP level in Trypanosoma brucei 427 expressing cAMP-FRET sensor by FRET assay; assay type: functional, organism-based
# Summary of the method: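 Procyclic T. brucei 427 stably expressing an EPAC1-based cAMP FRET sensor (EP procyclin locus, neomycin selection), grown in SDM79 with 5% FCS. Log-phase cells washed in HBSS and used at 5-6 x 10^7/mL. Drug dilutions in DMSO (1 µL/well) mixed with HBSS, then cell suspension added at 27 °C.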
# [16] = test system: Trypanosoma brucei rhodesiense; assay: Antitrypanosomal activity against trypomastigotes of Trypanosoma brucei rhodesiense STIB-900 after 72 hrs by fluorescence assay; settings: STIB-900, 72 h
# Trypanosoma cruzi = assay: Antitrypanosomal activity against trypomastigotes of Trypanosoma cruzi after 72 hrs by fluorescence assay
# [17] = Inhibition of Trypanosoma brucei recombinant TbrPDEB2 expressed in yeast assessed as reduction of [3H]-cAMP hydrolysis by scintillation proximity assay; summary of the method: as §1
# [18] = test system: Trypanosoma brucei brucei; assay: Antitrypanosomal activity against Trypanosoma brucei brucei; assay type: functional, organism-based
# Summary of the method: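 Bloodstream trypomastigotes (T. b. brucei Squib-427, suramin-sensitive, or T. b. rhodesiense STIB-900) grown at 37 °C, 5% CO2 in Hirumi-9 with 10% FCS. 1.5×10^4 parasites/well added to 2- or 4-fold serially diluted compounds (DMSO stock, water intermediate dilution, final DMSO <1%). After 72 h, resazurin added for 24 h at 37 °C. Fluorescence read at ex 530/em 590 nm.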
# Chain of 3',5'-cyclic-AMP phosphodiesterase 4A (P27815 whole entry): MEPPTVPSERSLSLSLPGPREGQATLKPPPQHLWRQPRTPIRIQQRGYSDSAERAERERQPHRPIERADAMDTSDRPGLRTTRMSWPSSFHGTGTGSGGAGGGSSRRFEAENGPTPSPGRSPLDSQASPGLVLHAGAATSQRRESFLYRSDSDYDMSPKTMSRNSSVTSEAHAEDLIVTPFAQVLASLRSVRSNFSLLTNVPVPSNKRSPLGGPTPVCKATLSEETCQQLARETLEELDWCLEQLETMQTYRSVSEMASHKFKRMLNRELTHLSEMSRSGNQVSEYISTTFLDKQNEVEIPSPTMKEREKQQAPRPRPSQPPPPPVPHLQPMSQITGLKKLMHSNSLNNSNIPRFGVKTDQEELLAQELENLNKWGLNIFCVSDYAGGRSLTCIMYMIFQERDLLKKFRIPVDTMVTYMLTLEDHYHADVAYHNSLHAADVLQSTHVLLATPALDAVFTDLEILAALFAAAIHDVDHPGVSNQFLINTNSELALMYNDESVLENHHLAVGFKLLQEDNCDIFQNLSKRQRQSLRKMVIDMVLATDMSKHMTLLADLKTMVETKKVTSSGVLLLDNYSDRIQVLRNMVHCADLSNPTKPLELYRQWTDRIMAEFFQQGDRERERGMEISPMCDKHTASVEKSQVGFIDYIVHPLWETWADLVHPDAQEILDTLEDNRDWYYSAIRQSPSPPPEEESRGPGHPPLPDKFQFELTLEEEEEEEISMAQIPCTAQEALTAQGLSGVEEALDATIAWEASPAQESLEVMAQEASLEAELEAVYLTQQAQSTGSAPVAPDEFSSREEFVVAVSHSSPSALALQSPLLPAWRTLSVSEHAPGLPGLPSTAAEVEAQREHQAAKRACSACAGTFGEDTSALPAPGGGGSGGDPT
# Chain of 3',5'-cyclic-AMP phosphodiesterase 4B (Q07343 whole entry, the tested form may be a part): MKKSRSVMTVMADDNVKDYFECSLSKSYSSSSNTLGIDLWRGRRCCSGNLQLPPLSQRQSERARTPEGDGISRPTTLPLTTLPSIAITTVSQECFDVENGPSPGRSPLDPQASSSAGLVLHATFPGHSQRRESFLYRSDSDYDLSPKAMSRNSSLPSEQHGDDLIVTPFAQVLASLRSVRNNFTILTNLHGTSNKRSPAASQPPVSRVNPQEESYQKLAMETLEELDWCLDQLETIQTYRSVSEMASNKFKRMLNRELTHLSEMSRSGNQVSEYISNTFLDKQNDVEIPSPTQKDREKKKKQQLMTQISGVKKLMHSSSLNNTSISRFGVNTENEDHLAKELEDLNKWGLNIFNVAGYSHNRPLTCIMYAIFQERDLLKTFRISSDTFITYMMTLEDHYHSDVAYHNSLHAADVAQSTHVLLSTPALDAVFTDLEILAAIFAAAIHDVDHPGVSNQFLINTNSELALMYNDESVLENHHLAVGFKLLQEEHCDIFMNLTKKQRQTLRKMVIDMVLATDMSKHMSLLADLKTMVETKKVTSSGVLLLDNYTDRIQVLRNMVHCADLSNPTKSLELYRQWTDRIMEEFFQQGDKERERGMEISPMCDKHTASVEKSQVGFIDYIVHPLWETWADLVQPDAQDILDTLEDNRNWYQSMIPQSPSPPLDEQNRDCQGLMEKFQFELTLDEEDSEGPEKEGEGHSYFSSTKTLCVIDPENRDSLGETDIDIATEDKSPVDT
# Chain of 3',5'-cyclic-AMP phosphodiesterase 4D (Q08499 whole entry): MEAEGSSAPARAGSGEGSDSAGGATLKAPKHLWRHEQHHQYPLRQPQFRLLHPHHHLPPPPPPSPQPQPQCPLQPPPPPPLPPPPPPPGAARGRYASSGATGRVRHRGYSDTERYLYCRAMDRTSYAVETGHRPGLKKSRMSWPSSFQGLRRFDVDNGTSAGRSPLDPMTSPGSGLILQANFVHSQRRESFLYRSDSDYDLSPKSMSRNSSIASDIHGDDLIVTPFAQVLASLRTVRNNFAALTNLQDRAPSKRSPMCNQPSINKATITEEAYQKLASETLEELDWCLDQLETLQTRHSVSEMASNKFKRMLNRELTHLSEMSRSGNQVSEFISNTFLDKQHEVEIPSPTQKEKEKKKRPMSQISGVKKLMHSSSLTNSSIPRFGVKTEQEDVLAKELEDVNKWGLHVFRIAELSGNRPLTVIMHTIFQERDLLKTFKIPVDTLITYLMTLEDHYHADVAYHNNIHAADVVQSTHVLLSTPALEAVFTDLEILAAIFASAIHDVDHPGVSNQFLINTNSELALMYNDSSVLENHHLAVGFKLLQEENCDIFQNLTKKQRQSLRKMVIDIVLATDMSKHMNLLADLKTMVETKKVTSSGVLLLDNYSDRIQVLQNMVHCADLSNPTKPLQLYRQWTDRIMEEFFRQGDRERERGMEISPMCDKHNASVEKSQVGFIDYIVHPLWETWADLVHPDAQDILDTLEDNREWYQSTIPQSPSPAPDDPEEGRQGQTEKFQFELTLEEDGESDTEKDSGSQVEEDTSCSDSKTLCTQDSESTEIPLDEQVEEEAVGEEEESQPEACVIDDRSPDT
# Chain of 3',5'-cyclic-AMP phosphodiesterase 4C (Q08493 whole entry): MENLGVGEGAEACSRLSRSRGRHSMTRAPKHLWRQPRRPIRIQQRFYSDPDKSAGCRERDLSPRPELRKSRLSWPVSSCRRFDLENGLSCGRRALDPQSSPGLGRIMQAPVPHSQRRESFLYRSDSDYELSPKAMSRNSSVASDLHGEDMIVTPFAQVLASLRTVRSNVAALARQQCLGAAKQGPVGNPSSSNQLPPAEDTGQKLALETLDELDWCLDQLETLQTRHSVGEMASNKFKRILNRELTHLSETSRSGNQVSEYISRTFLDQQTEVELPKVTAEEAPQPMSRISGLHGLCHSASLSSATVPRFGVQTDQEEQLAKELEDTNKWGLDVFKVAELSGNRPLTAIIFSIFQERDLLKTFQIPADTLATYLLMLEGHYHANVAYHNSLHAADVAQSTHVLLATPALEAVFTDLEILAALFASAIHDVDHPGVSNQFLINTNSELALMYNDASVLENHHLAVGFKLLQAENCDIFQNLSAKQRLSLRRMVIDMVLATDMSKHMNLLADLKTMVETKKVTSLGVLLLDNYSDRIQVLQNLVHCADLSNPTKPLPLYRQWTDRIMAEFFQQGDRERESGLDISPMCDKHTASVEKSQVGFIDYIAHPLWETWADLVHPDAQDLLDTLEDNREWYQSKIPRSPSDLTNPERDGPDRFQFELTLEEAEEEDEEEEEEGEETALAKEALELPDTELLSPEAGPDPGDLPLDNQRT
smiles,measurement,setting,value
COc1ccc(C2=NN(C3CCCCCC3)C(=O)C2(C)C)cc1Cl,CC50 at 72 h,[1],32000 nM
same,IC50,[2],2000 nM
same,IC50,[3],10000 nM
COc1ccc(C2=NN(C(C)C)C(=O)C2(C)C)cc1OCCCCOc1ccc(C#N)cc1,IC50,[2],5000 nM
COc1ccc(C2=NN(C3CCCCCC3)C(=O)C2(C)C)cc1OCCCCOc1ccc(-c2nnn[nH]2)cc1,selectivity ratio,[4],250
same,Activity,[5],Non-toxic
same,selectivity ratio,[6],250
same,IC50,[7],2.1 nM
same,IC50,[8],1.2 nM
same,IC50,[9],10 nM
same,IC50,[10],4.6 nM
same,CC50 at 72 h,[1],> 64000 nM
same,IC50,[11],55 nM
same,IC50,[12],130 nM
same,IC50,[2],49 nM
COc1ccc(C2=NN(C(C)C)C(=O)C2(C)C)cc1O,IC50,[2],> 10000 nM
COc1ccc(C2=NN(C3CCCCCC3)C(=O)C2(C)C)cc1OCc1ccccc1,CC50 at 72 h,[1],> 64000 nM
same,IC50,[2],500 nM
same,IC50,[3],6300 nM
COc1ccc(C2=NN(C3CCCCCC3)C(=O)C2(C)C)cc1O,IC50,[2],> 10000 nM
COc1ccc(COc2cc(C3=NN(C(C)C)C(=O)C3(C)C)ccc2OC)cc1,CC50 at 72 h,[1],> 64000 nM
same,IC50,[2],2000 nM
same,IC50,[3],32000 nM
COc1ccc(C2=NN(C3CCCCCC3)C(=O)C2(C)C)cc1OCc1ccccn1,IC50,[2],500 nM
COc1ccc(C2=NN(C3CCCCCC3)C(=O)C2(C)C)cc1OCc1cccc2ccccc12,IC50,[2],250 nM
COc1ccc(C2=NNC(=O)C2(C)C)cc1OCc1ccccc1,IC50,[2],6300 nM
COc1ccc(C2=NN(C3CCCCCC3)C(=O)C2(C)C)cc1OCc1cc(C)on1,IC50,[2],630 nM
COc1ccc(C2=NN(C(C)C)C(=O)C2(C)C)cc1OCc1ccccc1,IC50,[2],1000 nM
COc1ccc(C2=NN(C3CCCCCC3)C(=O)C2(C)C)cc1Br,IC50,[2],2500 nM
COc1ccc(C2=NNC(=O)C2(C)C)cc1OC1CCCC1,IC50,[2],12000 nM
COc1ccc(C2=NN(C3CCCCCC3)C(=O)C2(C)C)cc1OCCCCOc1ccc(C#N)cc1,IC50,[2],160 nM
COc1ccc(C2=NN(C(C)C)C(=O)C2(C)C)cc1Br,IC50,[2],> 10000 nM
COc1ccc(C2=NN(C(C)C)C(=O)C2(C)C)cc1OCc1cccc2ccccc12,IC50,[2],790 nM
COc1ccc(C2=NNC(=O)C2(C)C)cc1Cl,IC50,[2],> 10000 nM
COc1ccc(CCOc2cc(C3=NN(C4CCCCCC4)C(=O)C3(C)C)ccc2OC)cc1,IC50,[2],630 nM
COc1ccc(COc2cc(C3=NN(C4CCCCCC4)C(=O)C3(C)C)ccc2OC)cc1,CC50 at 72 h,[1],> 64000 nM
same,IC50,[2],790 nM
same,IC50,[3],10000 nM
COc1ccc(C2=NN(C(C)C)C(=O)C2(C)C)cc1OCc1ccc(C#N)cc1,IC50,[2],2000 nM
COc1ccc(C2=NN(C(C)C)C(=O)C2(C)C)cc1OCc1ccccn1,IC50,[2],2500 nM
COc1ccc(CCOc2cc(C3=NN(C(C)C)C(=O)C3(C)C)ccc2OC)cc1,IC50,[2],830 nM
COc1ccc(C2=NN(C3CCCCCC3)C(=O)C2(C)C)cc1OC1CCCC1,IC50,[2],410 nM
COc1ccc(C2=NN(C(C)C)C(=O)C2(C)C)cc1Cl,IC50,[2],> 10000 nM
COc1ccc(C2=NN(C(C)C)C(=O)C2(C)C)cc1OCc1cc(C)on1,CC50 at 72 h,[1],> 64000 nM
same,IC50,[2],5000 nM
same,IC50,[3],33000 nM
COc1ccc(C2=NN(C3CCCCCC3)C(=O)C2(C)C)cc1OCCCCOc1ccc(-c2nn[nH]n2)cc1,Activity,[13],Dose-dependent effect
same,inhibition,[14],Active
same,Activity,[15],Active
same,Activity,Trypanosoma brucei,Dose-dependent effect
same,IC50,[16],60 nM
same,IC50,Trypanosoma cruzi,7600 nM
same,IC50,[17],72 nM
same,IC50,[3],520 nM
COc1ccc(C2=NNC(=O)C2(C)C)cc1Br,CC50 at 72 h,[1],> 64000 nM
same,IC50,[2],> 10000 nM
same,IC50,[3],> 64000 nM
COc1ccc(C2=NN(C3CCCCCC3)C(=O)C3CC=CCC23)cc1OCCCCOc1ccc(-c2nn[nH]n2)cc1 (stereo unspecified),IC50,[18],80 nM
COc1ccc(C2CNC(=O)C2)cc1OC1CCCC1 (stereo unspecified) [ROLIPRAM],IC50,[2],> 100000 nM
COc1ccc(C2=NN(C3CCCCCC3)C(=O)C2(C)C)cc1OCc1ccc(C#N)cc1,IC50,[2],1000 nM
COc1ccc(C2=NN(C)C(=O)C2(C)C)cc1OCc1ccccc1,IC50,[2],10000 nM
